Common to all, as to assay type: nucleic-acid assay
Experiment [1] concerns Nucleic Acid. Description: Inhibitory concentration required to displace DNA-bound ethidium bromide molecules bound to CT12 (5''-CGTAGCGCTACG)2. The method, boiled down:
(§1)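 Ethidium bromide displacement at 25 °C: duplex DNA (1 μM) and ethidium bromide (1 μM) in 20 mM Tris–HCl, pH 8.0, containing 1 mM MgCl2. Ligand titrated from 0 to 10 μM. Fluorescence read at λex 546 nm, λem 590 nm. IC50 is the concentration displacing 50% of DNA-bound ethidium, expressed as the dimer complex except for Hoechst 33258.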

The test system of experiment [2] is Nucleic Acid. Nature of the experiment: Inhibitory concentration required to displace DNA-bound ethidium bromide molecules bound to CA12 (5''-CGCGAATTCGCG)2. The method, boiled down: as §1
The subject of experiment [3] is Nucleic Acid. Nature of the experiment: Inhibitory concentration required to displace DNA-bound ethidium bromide molecules bound to CA12 (5''-CGCGAATTCGCG)2; NI denotes no inhibition. The method, boiled down: as §1
For experiment [4], the system named is Nucleic Acid. Description: Inhibitory concentration required to displace DNA-bound ethidium bromide molecules bound to CT12 (5''-CGTAGCGCTACG)2; NI denotes no inhibition. The method, boiled down:
as §1

In experiment [5] the test system is Nucleic Acid. Description: Inhibitory concentration required to displace one of two DNA-bound ethidium bromide molecules bound to CT12 (5''-CGTAGCGCTACG)2. Summed up: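 Ethidium bromide displacement at 25 °C. CT12 duplex (1 μM) and ethidium bromide (1 μM) in 20 mM Tris–HCl, pH 8.0, with 1 mM MgCl2. Ligand titrated from 0 to 10 μM. Fluorescence read at λex 546 nm, λem 590 nm. IC50 is the concentration that displaces 50% of DNA-bound ethidium, expressed as dimer complex.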

For orientation: IC50 means the concentration that inhibits the measured activity by half. A high value points to weaker potency. Turning to `CCCCCC(O)C1C(=O)c2c(cc3cc(O)cc(O)c3c2O)C[C@H]1C` (stereo partly specified), the IC50 with Nucleic Acid [1] worked out at 6500 nM; in the experiment on Nucleic Acid [2], 4500 nM.
In the same order, the values of `CN1CCN(c2ccc3[nH]c(-c4ccc5[nH]c(-c6ccc(O)cc6)nc5c4)nc3c2)CC1` [HOECHST 33258] are over 20000 nM and 1000 nM.
On to `C[C@H]1CC(=O)c2c(cc3cc(O)cc(O)c3c2O)C1`, for which the IC50 result in the experiment on Nucleic Acid [3] and in the experiment with Nucleic Acid [4] was “Not Active” throughout.
On to `CO[C@@H]1[C@H](O)C[C@@H](O[C@@H]2C[C@H](Oc3cc4cc5c(c(O)c4c(O)c3C)C(=O)[C@@H](O[C@H]3C[C@@H](O[C@H]4C[C@@H](O[C@H]6C[C@](C)(O)[C@@H](OC(C)=O)[C@H](C)O6)[C@H](O)[C@@H](C)O4)[C@H](O)[C@@H](C)O3)[C@H]([C@H](OC)C(=O)[C@@H](O)[C@@H](C)O)C5)O[C@H](C)[C@@H]2OC(C)=O)O[C@@H]1C` [CHROMOMYCIN A3], for which the IC50 with Nucleic Acid [2] worked out at 9000 nM; with Nucleic Acid [5], 3000 nM.
Consider `CCCCCC[C@H]1C(=O)c2c(cc3cc(O)cc(O)c3c2O)C[C@H]1C`, for which the IC50 worked out at 3000 nM in the experiment with Nucleic Acid [1] and 2500 nM with Nucleic Acid [2].
For `CCCCCCC1C(=O)c2c(cc3cc(O)cc(O)c3c2O)C[C@H]1C` (stereo partly specified) the same measures were 3500 nM and 3000 nM.
For `CCCCC/C=C1/C(=O)c2c(cc3cc(O)cc(O)c3c2O)C[C@H]1C` the same measures were 2500 nM and 2500 nM.
As for `CCCCCC[C@@H]1C(=O)c2c(cc3cc(O)cc(O)c3c2O)C[C@H]1C`, the IC50 in the experiment on Nucleic Acid [1] and in the experiment with Nucleic Acid [2] was 3000 nM in each case.

Source of the values: ChEMBL document CHEMBL1137035, “New DNA binding ligands as a model of chromomycin A3” (Bioorg Med Chem Lett, 2004).
